Screens as filed in PubChem.
Efflux pump inh – inhibitors of Candida efflux pumps in yeast, primary screen, S. cerevisiae, Nile Red, multiplex | S. cerevisiae Candida pump triplex | inhibition, % at 10 µM | 330,000 tested, 0.44% active;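 active means plate passing quality check with inhibition over a set limit, or well fluorescence over plate mean plus 4 SD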;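 further: Nile Red retained in pooled yeast measured as flow cytometry median fluorescence; 0% = buffer negative control and 100% = Enniatin B positive control; higher means more Nile Red kept so more efflux inhibition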
AHR activator – AHR activators, primary screen, cell-based, luminescence, luciferase reporter, human. Aryl hydrocarbon receptor (Homo sapiens), P35869. AHR-responsive luciferase reporter cells. activation, % at 5 µM. 320,000 tested, 2.5% active. AID 2796, 2010; in the data active means activation above about 47%;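 further: 0% = vehicle wells and 100% = reference agonist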
Target sequence (P35869 whole entry, looked up): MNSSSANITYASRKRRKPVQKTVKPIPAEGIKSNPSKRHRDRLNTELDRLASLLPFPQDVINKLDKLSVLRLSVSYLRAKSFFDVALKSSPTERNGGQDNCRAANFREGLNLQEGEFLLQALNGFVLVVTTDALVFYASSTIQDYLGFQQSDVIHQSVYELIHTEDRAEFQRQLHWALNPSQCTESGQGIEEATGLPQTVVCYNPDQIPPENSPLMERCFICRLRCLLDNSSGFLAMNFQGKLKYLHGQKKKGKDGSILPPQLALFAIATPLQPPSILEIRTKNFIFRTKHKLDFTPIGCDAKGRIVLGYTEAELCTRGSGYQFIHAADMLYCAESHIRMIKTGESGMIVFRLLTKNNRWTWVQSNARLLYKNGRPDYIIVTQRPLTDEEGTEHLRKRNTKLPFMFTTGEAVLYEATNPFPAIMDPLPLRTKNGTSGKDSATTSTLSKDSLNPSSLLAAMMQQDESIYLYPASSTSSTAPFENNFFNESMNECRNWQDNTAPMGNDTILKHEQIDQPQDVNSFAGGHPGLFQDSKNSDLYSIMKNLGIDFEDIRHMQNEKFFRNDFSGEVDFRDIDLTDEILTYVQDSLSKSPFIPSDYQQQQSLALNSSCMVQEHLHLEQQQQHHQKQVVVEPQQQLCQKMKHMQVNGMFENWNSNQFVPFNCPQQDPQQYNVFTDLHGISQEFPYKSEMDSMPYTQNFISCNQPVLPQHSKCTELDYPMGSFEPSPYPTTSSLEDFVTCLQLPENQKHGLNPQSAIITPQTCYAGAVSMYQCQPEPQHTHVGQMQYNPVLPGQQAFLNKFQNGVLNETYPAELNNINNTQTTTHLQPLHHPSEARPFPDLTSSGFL
Tb MetRS inh – T. brucei MetRS inhibitors, primary screen, biochemical, luminescence. purified T. brucei MetRS, ATP depletion, Kinase-Glo luminescence. inhibition, % at 11.9 µM. 360,000 tested, 0.4% active. AID 624268, 2012;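 active means inhibition above a per-plate cutoff of the control wells' mean inhibition plus 3 SD, cut at about 5.5% in these data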;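 further: 0% = DMSO wells median and 100% = median of wells with control inhibitor compound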
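System: purified T. brucei MetRS enzyme / Detection: Kinase-Glo luciferase luminescence reporting remaining unconsumed ATP / Medium: HEPES buffer with MgCl2, KCl, DTT, spermine, BSA, pyrophosphatase / Replication: singlicate, one well per compound / Evaluation: percent inhibition relative to median high and low control wells / Schedule: 2 h aminoacylation at 25 °C after 15 min preincubation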
SMARCA2 act – SMARCA2 (BRM) function activators, primary screen, cell-based, luminescence, high throughput; MG213 cells, MMTV-luciferase reporter, dexamethasone, overnight; activation, % at 9.1 µM; 370,000 tested, 1% active; in the data active means activation above about 7.8%;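 further: 0% = vehicle wells and 100% = reference activator wells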
H9c2 TAG inh – inhibitors of triacylglycerol accumulation, primary screen, cell-based, uHTS, fluorescence, H9c2; H9c2 cells, Nile Red lipid (TAG) fluorescence; cells loaded with 200 µM oleic acid; inhibition, % at 12.5 µM; 230,000 tested, 0.66% active; AID 651582, 2012;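 active means pattern-corrected inhibition of lipid staining of at least 50% with the nuclear-stain viability signal not falling by more than 50%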;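 further: 0% = DMSO wells and 100% = triacsin C control wells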
Tb MetRS conf – T. brucei MetRS inhibitors, confirmation, biochemical, luminescence | shares compounds with Tb MetRS inh | T. brucei MetRS enzyme, luminescence (ATP depletion) | inhibition, % at 11.9 µM | 1,400 tested, 93% active; in the data active means inhibition above about 7%
Jurkat cytotox – Jurkat T cell cytotoxicity, cytotoxicity control for T. brucei MetRS inhibitor project, luminescence, high throughput; shares compounds with Tb MetRS inh; Jurkat cells viability, ATP luminescence; inhibition, % at 8.3 µM; 1,400 tested, 12% active; AID 624413, 2012; in the data active means inhibition above about 15%;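 further: 0% = vehicle and 100% = reference inhibitor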
Tb MetRS inh FP – T. brucei MetRS inhibitors, orthogonal assay for T. brucei MetRS inhibitor project, biochemical, fluorescence polarization | shares compounds with Tb MetRS inh | purified T. brucei MetRS | inhibition, % at 11.9 µM | 1,400 tested, 44% active | AID 651607, 2012; in the data active means inhibition above about 17%;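 further: 0% = vehicle wells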
Numbers without * were called inactive; · = not tested or not shown. Only some compounds are listed: those with a hit (about 4.1% of all), similar ones and a draw of the others.

SMILES	Efflux pump inh	AHR activator	Tb MetRS inh	SMARCA2 act	H9c2 TAG inh	Tb MetRS conf	Jurkat cytotox	Tb MetRS inh FP
O=C(NCc1ccccc1)[C@H]1CCCN1	·	·	·	-5	·	·	·	·
O=C1CCCC(=NNC(=O)c2cc3ccccc3cc2O)C1	0	41	5.9*	·	0	24*	1	14
O=C(NN1C(=O)/C(=C/c2ccc(O)cc2)SC1=S)c1ccccc1O	0	-1	44*	-3	·	58*	-1	33*
O=C(NC1CCCCN(Cc2ccc(Cl)cc2)C1=O)c1ccc(COc2ccccc2)cc1 (stereo unspecified)	·	·	·	-5	·	·	·	·
COc1ccc2nc(-c3cccc(N)c3)[nH]c2c1	0	24	-2	2	2	·	·	·
COc1ccccc1-c1nnc(SC(C(=O)c2c[nH]c3ccccc23)c2ccccc2)n1C (stereo unspecified)	0	6	13*	-2	·	35*	2	11
O=C(Nc1ccc(Cl)cn1)c1cccc(F)c1	0	3	-2	3	6	·	·	·
COc1ccc(F)cc1C(=O)C1CCCN(Cc2ccc(Oc3ncccn3)cc2)C1 (stereo unspecified)	0	0	0	-1	-8	·	·	·
Oc1c(C=Nc2ccccc2)sc2ccccc12	0	6	-1	3	-8	·	·	·
Cc1ccc2c(c1)N(CC(=O)NCCCc1ccccc1)C(=O)c1cccnc1O2	0	0	1	3	-6	·	·	·
O=c1[nH]c(Cc2cccc(C(F)(F)F)c2)nc2ccccc12	0	6	51*	-3	·	55*	-5	27*
O=C(Nc1ccc(F)cc1)Nc1cc(S(=O)(=O)N2CCOCC2)ccc1N1CCCC1	0	0	11*	0	-23	27*	7	13
O=C(CSc1nnc(Cc2ccc(Cl)cc2)o1)Nc1ccccc1	0	1	7.5*	-3	4	14*	1	10
Nc1ccc(N2CCOCC2)c2nonc12	0	0	26*	-2	6	4	-5	1
COCCCN1C(=O)[C@H](CC(=O)NCc2cccc(C(F)(F)F)c2)[C@]2(C(=O)OC)CCCCC=C12	·	·	·	-3	·	·	·	·
CCc1ccc(NC(=O)c2ccc(-n3cncn3)c([N+](=O)[O-])c2)cc1	0	-5	13*	-2	-4	39*	1	20*
O=C(NCCCN1CCCC1=O)c1cncc(Br)c1	0	0	-1	0	·	·	·	·
Cc1nc2ccc(NC(=O)CCS(=O)(=O)c3ccccc3)cc2s1	0	5	0	1	·	·	·	·
CC(=O)N1C[C@@H](CO)[C@@H](N(C)C(=O)/C=C/c2ccccc2)C[C@H]1c1ccccc1	·	·	·	-3	·	·	·	·
CC(C)(C)n1nc(C2CC2)cc1NC(=O)Nc1ccccc1	·	·	·	-2	·	·	·	·
CCOc1ccc(S(=O)(=O)c2c[nH]c3ccccc3c2=O)cc1	0	1	13*	1	·	24*	1	6
CN(CCO)C1CN(Cc2cn(Cc3ccccc3C(F)(F)F)nn2)S(=O)(=O)C1 (stereo unspecified)	·	·	·	2	·	·	·	·
CN(C)CCCNC(=S)/N=c1\sccn1Cc1ccccc1Cl	0	-3	-1	-2	·	·	·	·
Cc1cc(NC(=O)CCNS(=O)(=O)c2cc(Br)cnc2N)ccc1Br	0	11	31*	-1	·	47*	6	29*
CC(=O)c1ccc(N2CCN(C(=O)CCCn3c(=O)[nH]c4ccsc4c3=O)CC2)cc1	1	0	7.3*	1	·	17*	0	6
SMILES	Efflux pump inh	AHR activator	Tb MetRS inh	SMARCA2 act	H9c2 TAG inh	Tb MetRS conf	Jurkat cytotox	Tb MetRS inh FP
O=S(=O)(c1ccc2c(c1)OCCO2)N1CCC(c2nc3ccc(Cl)cc3[nH]2)CC1	0	2	12*	-4	·	17*	24*	12
CO/N=C/C(=N\Nc1ccc(OC)cc1)C(=O)c1ccc(F)cc1	0	1	0	-1	0	·	·	·
CN(CC(=O)Nc1ccc(Cl)cc1)C(=O)CCc1c[nH]c2ccccc12	0	2	34*	-1	·	55*	0	23*
O=C(O)c1ccc(N2CCN(Cc3ccc4c(c3)OCO4)CC2)c([N+](=O)[O-])c1	0	-1	7.0*	-3	·	16*	0	9
Cc1ccc(NS(=O)(=O)c2c(C)[nH]c(C)c2C(=O)N2CCCCC2)cc1Cl	0	8	22*	-4	·	32*	2	12
Cc1cccc(OCCCC(=O)Nc2ccc(Br)cc2)c1	0	8	34*	2	3	45*	0	34*
N#Cc1ccc(Sc2nc3ccccc3[nH]2)cc1C#N	0	38	17*	2	-19	29*	0	14
Cc1[nH]c2ccc(F)cc2c(=O)c1SC(F)(F)C(F)C(F)(F)F (stereo unspecified)	0	3	13*	-4	-16	20*	2	7
O=C(OCC(=O)c1ccc(Cl)cc1Cl)c1cnccn1	0	0	-1	-1	·	·	·	·
